Molecules are shown by their SMILES. Bounds are passed on as bounds.

The results in this text go back to ChEMBL document CHEMBL4393654, “Discovery and Early Clinical Development of an Inhibitor of 5-Lipoxygenase Activating Protein (AZD5718) for Treatment of Coronary Artery Disease” (J Med Chem, 2019).

A short description of series [1]: Mutagenicity in Salmonella typhimurium TA98 in presence of rat S9 fraction by Ames test. It is filed as toxicity, subcellular. The following applies: salmonella enterica subsp. enterica serovar typhimurium. The method in brief:
(§1)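 Ames bacterial mutagenicity test in S. typhimurium TA98 and TA100. Run with and without metabolic activation by rat S9 fraction.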
For orientation: The Ames test uses bacterial strains that need an amino acid and regain growth without it when mutated back.

Series [2] in a line: Mutagenicity in Salmonella typhimurium TA100 in absence of rat S9 fraction by Ames test. The format is toxicity. The following applies: salmonella enterica subsp. enterica serovar typhimurium. The method in brief:
as §1

Another series deals with T1, Cytochrome P450 2C8 (Homo sapiens, UniProt P10632).
T1 sequence (P10632 whole entry): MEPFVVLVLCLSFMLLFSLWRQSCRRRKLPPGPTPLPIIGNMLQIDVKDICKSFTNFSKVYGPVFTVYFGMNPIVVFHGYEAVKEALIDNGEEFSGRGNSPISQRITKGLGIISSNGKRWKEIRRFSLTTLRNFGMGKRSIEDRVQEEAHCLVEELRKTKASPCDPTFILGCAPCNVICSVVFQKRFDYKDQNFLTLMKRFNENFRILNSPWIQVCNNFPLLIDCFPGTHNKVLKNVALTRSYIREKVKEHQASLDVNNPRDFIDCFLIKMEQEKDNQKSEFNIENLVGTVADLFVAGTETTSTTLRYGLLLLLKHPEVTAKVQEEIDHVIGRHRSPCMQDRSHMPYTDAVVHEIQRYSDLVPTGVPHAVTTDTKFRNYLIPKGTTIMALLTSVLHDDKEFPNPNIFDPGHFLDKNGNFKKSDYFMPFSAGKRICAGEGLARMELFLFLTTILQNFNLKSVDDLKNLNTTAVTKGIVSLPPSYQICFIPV
The experiment in a line: Inhibition of recombinant human CYP2C8 expressed in Escherichia coli using luciferin-ME as substrate by fluorescence assay. It is filed as ADME.

Another series addresses T2, Cytochrome P450 1A2 (Homo sapiens, UniProt P05177).
T2 sequence (P05177 whole entry): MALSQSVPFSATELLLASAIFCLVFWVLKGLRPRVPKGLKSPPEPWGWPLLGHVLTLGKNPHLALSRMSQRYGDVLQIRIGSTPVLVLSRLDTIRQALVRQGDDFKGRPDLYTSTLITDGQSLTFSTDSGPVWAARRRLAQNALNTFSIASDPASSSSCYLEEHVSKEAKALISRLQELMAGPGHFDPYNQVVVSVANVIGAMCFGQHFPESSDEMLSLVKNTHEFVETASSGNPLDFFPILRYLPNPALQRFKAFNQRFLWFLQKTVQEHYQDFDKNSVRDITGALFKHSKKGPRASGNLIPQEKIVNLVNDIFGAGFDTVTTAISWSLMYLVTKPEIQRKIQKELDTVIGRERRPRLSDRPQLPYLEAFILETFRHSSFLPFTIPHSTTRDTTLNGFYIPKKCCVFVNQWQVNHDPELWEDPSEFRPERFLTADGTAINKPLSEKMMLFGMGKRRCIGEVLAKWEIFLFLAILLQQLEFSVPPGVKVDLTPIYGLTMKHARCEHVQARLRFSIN
Nature of the series: Inhibition of recombinant human CYP1A2 expressed in Escherichia coli using CEC as substrate by fluorescence assay. It is filed as ADME.

For series [3], the target named is T3, Aryl hydrocarbon receptor (Homo sapiens, UniProt P35869).
T3 sequence (P35869 whole entry): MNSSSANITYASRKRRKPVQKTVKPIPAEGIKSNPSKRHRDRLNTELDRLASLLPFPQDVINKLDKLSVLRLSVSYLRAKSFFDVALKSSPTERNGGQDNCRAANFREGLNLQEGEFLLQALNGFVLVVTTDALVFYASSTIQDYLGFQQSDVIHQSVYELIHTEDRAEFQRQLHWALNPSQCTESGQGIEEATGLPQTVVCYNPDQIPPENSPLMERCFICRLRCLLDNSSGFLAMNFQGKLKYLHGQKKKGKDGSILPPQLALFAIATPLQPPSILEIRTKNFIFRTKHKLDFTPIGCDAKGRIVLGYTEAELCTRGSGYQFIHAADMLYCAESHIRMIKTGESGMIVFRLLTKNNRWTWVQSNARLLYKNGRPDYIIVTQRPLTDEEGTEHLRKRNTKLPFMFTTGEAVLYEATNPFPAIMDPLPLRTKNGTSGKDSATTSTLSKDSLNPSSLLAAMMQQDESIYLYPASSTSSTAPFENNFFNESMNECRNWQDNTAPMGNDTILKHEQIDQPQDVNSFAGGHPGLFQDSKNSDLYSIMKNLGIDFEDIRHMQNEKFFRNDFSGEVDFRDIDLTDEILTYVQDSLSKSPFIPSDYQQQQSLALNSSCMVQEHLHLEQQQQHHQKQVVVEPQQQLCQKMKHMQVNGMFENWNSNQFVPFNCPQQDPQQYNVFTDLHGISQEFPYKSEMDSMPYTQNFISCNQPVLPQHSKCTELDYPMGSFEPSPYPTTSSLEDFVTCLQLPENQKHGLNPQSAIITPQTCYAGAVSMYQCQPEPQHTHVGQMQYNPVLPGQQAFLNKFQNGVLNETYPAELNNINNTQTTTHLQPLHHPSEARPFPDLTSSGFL
Nature of the series: Agonist activity at AhR in human HepG2 cells assessed as induction of CYP1A1 activity at 0.001 to 30 uM measured after 24 hrs by immunocytochemistry analysis. It is filed as ADME, cell-based. The conditions noted are these: hepg2, 24 h.

For series [4], the target named is T4, Potassium voltage-gated channel subfamily KQT member 1 (Homo sapiens, UniProt P51787).
T4 sequence (P51787 whole entry): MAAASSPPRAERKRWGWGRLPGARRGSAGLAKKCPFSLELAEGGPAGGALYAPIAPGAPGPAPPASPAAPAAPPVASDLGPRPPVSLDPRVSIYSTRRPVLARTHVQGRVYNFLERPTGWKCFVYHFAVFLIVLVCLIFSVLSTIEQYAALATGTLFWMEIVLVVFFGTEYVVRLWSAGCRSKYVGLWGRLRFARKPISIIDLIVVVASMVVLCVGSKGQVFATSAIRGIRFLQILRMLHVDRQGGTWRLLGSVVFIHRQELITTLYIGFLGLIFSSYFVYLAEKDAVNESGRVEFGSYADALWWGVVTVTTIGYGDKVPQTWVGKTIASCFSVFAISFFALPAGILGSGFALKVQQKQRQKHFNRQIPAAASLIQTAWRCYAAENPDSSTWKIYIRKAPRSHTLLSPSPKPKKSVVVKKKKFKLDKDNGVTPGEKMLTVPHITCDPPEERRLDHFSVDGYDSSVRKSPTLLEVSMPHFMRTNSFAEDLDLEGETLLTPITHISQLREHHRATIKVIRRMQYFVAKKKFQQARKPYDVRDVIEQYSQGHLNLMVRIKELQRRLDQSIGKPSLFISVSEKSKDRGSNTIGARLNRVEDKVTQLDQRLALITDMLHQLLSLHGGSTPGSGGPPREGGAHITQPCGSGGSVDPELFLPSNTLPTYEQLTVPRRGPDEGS
The experiment in a line: Inhibition of human Kv7.1 by Ion-work electrophysiology assay.

What is called IC50 is the concentration at which inhibition is half-maximal. As for `Cc1cc(-c2ccc(C(=O)[C@@H]3CCCC[C@H]3C(=O)Nc3cnn(C)c3C(=O)NOC(C)(C)C)cc2)[nH]n1`, the Activity result in series [1] was “Non-Toxic”; in series [2] it was “Non-Toxic”; in series [3], “Not Active”. Moreover, the results for the IC50 (on Cytochrome P450 2C8; at Cytochrome P450 1A2; in series [4]) were greater than 20 µM, greater than 20 µM and greater than 33 µM, respectively.
With `Cc1cc(-c2ccc(C(=O)[C@@H]3CCCC[C@H]3C(=O)Nc3cnn4c3C(=O)NCC4)cc2)[nH]n1`, the figures for the Activity entry in series [1], in series [2] and in series [3] were “Non-Toxic”, “Non-Toxic” and “Not Active”, respectively. Moreover, the IC50 was greater than 20 µM on Cytochrome P450 2C8, greater than 20 µM at Cytochrome P450 1A2 and greater than 33 µM in series [4].
For `Cc1cc(-c2ccc(C(=O)[C@@H]3CCCC[C@H]3C(=O)Nc3cnn(C)c3S(N)(=O)=O)cc2)[nH]n1`, the figures for the Activity entry in series [1], in series [2] and in series [3] were “Non-Toxic”, “Non-Toxic” and “Not Active”, respectively. The concentration for half-maximal inhibition (IC50) at Cytochrome P450 2C8 was greater than 20 µM; on Cytochrome P450 1A2, greater than 20 µM; in series [4], greater than 33 µM.
